# Assay outcomes (PubChem)
# The list is not random: actives were taken first. Their share in the collection is about 1.9%.
# proCasp3 act: activators of human procaspase-3 D3A mutant, primary screen, biochemical, absorbance, PC-3 D3A mutant, single concentration; recombinant procaspase-3 D3A, Ac-DEVD-pNA absorbance 405 nm; actives 0.11% (n = 330,000); activation, % at 8.5 µM;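 active = activation above the mean of all tested compounds plus 3 SD, cut at about 21% in these data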
#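 System: Procaspase-3 D3A mutant. Medium: Zinc-free 300 mM NaCl, 50 mM HEPES, 0.01% Triton X-100. Schedule: 1 h preincubation plus 2 h reaction at 25 °C. Measured by: 405 nm absorbance of p-nitroaniline, reads at 0 and 120 min. Read-out: percent activation relative to control range.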
# GAA850 FXN act: FXN promoter activators, primary screen, cell-based, luciferase luminescence, HEK293 lucGAA850. actives 0.56% (n = 360,000). AID 540364, 2011. HEK293 lucGAA850 FXN promoter luciferase reporter, 24 h; percent of 10 µM SAHA response. activation, % at 6 µM;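 active = activation above the average of all compounds screened plus 3 SD, cutoff fixed separately per campaign, cut at about 7.5% in these data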
# procasp7 counter: procaspase-7 activators, primary screen, counter-screen for procaspase-3 activator project, biochemical, absorbance, HTS, human; recombinant procaspase-7, Ac-DEVD-pNA absorbance 405 nm; D23A/D198A/D206A triple mutant, cannot self-cleave; scale: DMSO 0, 5 µM enzyme 100; activation, % at 8.5 µM; actives 0.093% (n = 330,000);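 active = percent activation above the screen-wide mean plus 3 SD, cut at about 25% in these data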
# Target sequence (P55210 whole entry D23A/D198A/D206A): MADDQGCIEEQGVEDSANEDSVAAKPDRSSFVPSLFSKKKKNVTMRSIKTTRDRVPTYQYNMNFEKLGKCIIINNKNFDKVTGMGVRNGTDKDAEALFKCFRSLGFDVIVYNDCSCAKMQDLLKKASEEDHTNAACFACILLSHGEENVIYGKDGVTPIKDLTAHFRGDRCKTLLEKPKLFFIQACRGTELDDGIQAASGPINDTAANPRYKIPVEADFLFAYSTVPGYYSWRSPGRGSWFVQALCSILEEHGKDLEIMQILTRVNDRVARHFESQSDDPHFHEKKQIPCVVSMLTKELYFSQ
#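 Assay system: Uncleavable procaspase-7 mutant enzyme; Input: 2 µM procaspase-7 mutant as dispensed; Also added: DEVD-pNA substrate; Medium: Zinc-free HEPES pH 7.4 with 300 mM NaCl, 0.01% Triton X-100; Timing: 1 h compound preincubation, 2 h substrate cleavage, 25 °C; Measured by: Epi-absorbance of released pNA at 405 nm, two timepoints.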
# Calb FLC: C. albicans growth inhibition with fluconazole, primary screen, CaCi-2 strain, Alamar Blue fluorescence. actives 0.57% (n = 300,000). growth inhibition, % (test concentration not listed). C. albicans CaCi-2 + fluconazole, 48 h;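 active = growth inhibition above about 58% in most replicates, limit read from the data, passing the limit was not always enough; inconclusive = exactly half the replicates above a set limit; inactive = most replicates below a set limit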;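 note: all wells also contain fluconazole at 8 µg/ml as a sub-toxic cotreatment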
# HIF act: HIF pathway transcriptional activators, primary screen, cell-based, U2OS HRE-luciferase, luminescence | U2OS HRE-luciferase reporter; normalized: DMSO 0%, desferrioxamine 100% | activation, % at 7.5 µM (by protocol) | actives 0.32% (n = 300,000);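 active = mean activation of at least 10% of the iron chelator positive control signal, with at least half of replicates also reaching 10%; inconclusive = mean and replicate majority disagree about reaching 10%; inactive = mean and most replicates under 10%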
# Neddyl block: inhibitors of cullin neddylation, primary screen, biochemical, TR-FRET, uHTS, NAE and Ubc12. actives 0.58% (n = 360,000). NEDD8-conjugating enzyme Ubc12 (Homo sapiens) + NEDD8-activating enzyme E1 regulatory …. inhibition, % at 25 µM; in the data active = inhibition above about 36%
# procasp7 triplic: procaspase-7 activators, counter-screen for procaspase-3 activator project, biochemical, absorbance, triplicate, human | shares compounds with proCasp3 act | recombinant procaspase-7, Ac-DEVD-pNA absorbance; asp23/198/206-to-Ala mutant, cannot self-cleave | activation, % at 8.5 µM | 210 tested, under 10 active;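 active = mean activation above a set limit taken from an earlier procaspase-7 screen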
# procasp3 conf: activators of human procaspase-3 D3A mutant, confirmation, biochemical, absorbance, PC-3 D3A mutant, triplicate | shares compounds with proCasp3 act | recombinant PC-3 D3A, Ac-DEVD-pNA absorbance 405 nm; 100% is higher-enzyme control | activation, % at 8.5 µM | actives 10% (n = 210);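 active = mean activation above a set limit carried over from the earlier primary screen, cut at about 22% in these data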
# Numbers stand for hits; i = inactive; ? = inconclusive; nt = not tested or not shown.
SMILES,proCasp3 act,GAA850 FXN act,procasp7 counter,Calb FLC,HIF act,Neddyl block,procasp7 triplic,procasp3 conf
O=C(CN1CCOCC1)N1N=C(c2cccs2)CC1c1cccs1 (stereo not drawn),i,i,i,i,i,i,nt,nt
Cn1c(=NC(=O)CS(=O)(=O)c2ccc(F)cc2)sc2ccccc21,22.0,i,i,i,i,i,i,i
C=CCSC1=N/C(=C\c2sccc2C)C(=O)S1,59.0,i,i,i,i,i,i,i
O=C(CN1C(=O)c2cccc3cccc1c23)NCc1ccc2c(c1)OCO2,29.1,i,i,i,i,i,i,i
O=S1(=O)CCOC[C@H](Cc2ccccc2)N1Cc1ccc(Cl)cc1,i,i,i,i,i,i,nt,nt
C=CCn1c(O)c(N=NC(=S)Nc2cccc(OC)c2)c2ccccc21,34.0,i,i,i,i,i,i,i
COc1ccc(C(CNC(=O)c2ccc(S(=O)(=O)Nc3ccccc3OC)cc2)N2CCCC2)cc1 (stereo not drawn),nt,i,nt,nt,nt,i,nt,nt
N#CC12C(=O)NC(=O)C1(C#N)C21CCCC1 (stereo not drawn),nt,i,nt,nt,nt,i,nt,nt
CCN(CC(=O)NCc1cccs1)C(=O)/C=C/c1ccc(F)cc1,nt,i,nt,nt,nt,i,nt,nt
CCOC(=O)[C@]12CCCC=C1N(Cc1ccc(Cl)cc1Cl)C(=O)[C@H](CC(=O)NCC13CC4CC(CC(C4)C1)C3)C2,nt,nt,nt,nt,nt,i,nt,nt
COc1ccc2[nH]cc(CCNC(=O)Cc3ccc(Cl)cc3)c2c1,i,i,i,i,i,i,nt,nt
O=S(=O)(Nc1ccc(C(O)(C(F)(F)F)C(F)(F)F)cc1)c1cccc2cccnc12,nt,i,nt,nt,nt,i,nt,nt
N#Cc1ccc(/C=C\c2nccc3c2[nH]c2ccccc23)cc1,48.0,i,i,i,i,nt,i,i
CCOC(=O)c1c(CN(CC)CC)oc2cc(Br)c(O)cc12,i,i,i,i,i,i,nt,nt
COCCN(C(=O)CSCC(=O)Nc1ccc(C)cc1)c1c(N)n(CC(C)C)c(=O)[nH]c1=O,60.5,i,i,nt,nt,i,i,i
CC(=O)NCCc1nc2ccccc2n1Cc1ccc(C)cc1,29.1,i,i,i,i,i,i,i
CCOC(=O)c1ccc(N/C=C/C(=O)c2ccc(OC)c(OC)c2)cc1,25.4,i,i,i,i,i,i,i
Cc1ccc(S(=O)(=O)N(CC(=O)N2CCC(C)CC2)c2ccccc2)cc1,22.9,i,i,i,i,i,i,i
CN1CCN(C(=O)c2cc([N+](=O)[O-])cc([N+](=O)[O-])c2)CC1,i,i,i,i,i,i,nt,nt
CC(C)c1ccc(-n2nc3ccc(N)cc3n2)cc1,30.6,i,i,i,i,nt,i,i
COc1ccccc1Nc1nc2c(C)cccc2cc1C#N,39.8,i,i,?,i,i,79.9,93.9
COCCCNc1oc(-c2ccccc2Cl)nc1C#N,i,i,i,i,i,i,nt,nt
CCCCCCN1C=CC(=C/C=C(\C#N)C(=O)OCC)C=C1,24.4,i,i,i,i,i,i,i
COc1ccc([C@@H]2[C@@H]3C(=O)N(C(C)(C)C)C(=O)[C@@H]3[C@]3(Cc4ccccc4)C(=O)N(c4ccc(OC)cc4)C(=O)N23)cc1,i,i,i,i,i,i,nt,nt
CCCCOn1c(C)c(C(=O)OCC)c2c3nonc3ccc21,24.3,i,i,i,i,nt,i,25.2
